The subject of data set [1] is Hepatovirus A. In words: Antiviral activity against Hepatitis A virus infected in rhesus monkey FRhK4 cells assessed as reduction in virus-induced cytopathic effect incubated for 72 hrs by MTT assay. It is filed as functional, organism-based. The following applies: FRhK-4, 72 h. The essentials: (§1)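 Virucidal format: HAV (10^6 […] TCID50/0.1 ml) was mixed with an equal volume of non-toxic compound concentrations for 1 h at 37 °C. The mixture was added to FRhK-4 monolayers for 1 h, then replaced with medium for 72 h. MTT OD540 was read in triplicate with virus and cell controls to give IC50. TI = CC50/IC50.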
Background: Protection from cytopathic effect is a common read-out in antiviral testing.

The nature of data set [2]: Cytotoxicity against rhesus monkey FRhK4 cells assessed as reduction in cell viability incubated for 48 hrs by MTT assay. The format is cell-based, Macaca mulatta. The essentials: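 FRhK-4 cells (DMEM, 10% FBS) were seeded at 5 X 10^3 cells/well and grown 24 h. They were exposed to compound at 7.8–1000 µg/mL for 48 h at 37 °C in 5% CO2. MTT (5 mg/mL) was added for 4 h, then DMSO for 30 min, and OD540 read. CC50 was derived from the mean of three ODs versus untreated cells.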

Data set [3] concerns Hepatovirus A. In words: Antiviral activity against Hepatitis A virus infected in rhesus monkey FRhK4 cells assessed as inhibition in viral adsorption using cells pre-incubated with compound for 24 hrs before viral infection for 1 hr by MTT assay. It is filed as functional, organism-based. The following applies: FRhK-4. The procedure, abridged: (§2)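 FRhK-4 monolayers in 24-well plates were exposed to non-toxic compound concentrations for 24 h at 37 °C in 5% CO2. Compound was then removed and HAV added for 1 h, after which the inoculum was replaced with medium for 72 h. MTT OD540 was read in triplicate alongside virus-infected and cell-only controls to give IC50. TI = CC50/IC50.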
A general note: Tetrazolium dyes change colour on reduction, which living cells bring about.

The test system of data set [4] is Hepatovirus A. In words: Antiviral activity against Hepatitis A virus infected in rhesus monkey FRhK4 cells assessed as inhibition in viral replication using cells pre-infected with virus before compound exposure for 72 hrs by MTT assay. It is filed as functional, organism-based. Particulars: FRhK-4, 72 h. The essentials:
(§3)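 FRhK-4 monolayers were infected with HAV for 1 h. Unbound virus was removed and replaced with medium containing non-toxic compound concentrations, then incubated 72 h at 37 °C in 5% CO2. MTT OD540 was read in triplicate alongside virus-infected and cell-only controls to give IC50. TI = CC50/IC50.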

The nature of data set [5]: Therapeutic index, ratio of CC50 of rhesus monkey FRhK cells to IC50 of antiviral activity against Hepatitis A virus infected in rhesus monkey FRhK4 cells. Particulars: read-out: Ratio CC50/IC50. The format is toxicity, cell-based. The essentials:
as §1

A short description of data set [6]: Therapeutic index, ratio of CC50 of rhesus monkey FRhK cells to IC50 of antiviral activity against Hepatitis A virus infected in rhesus monkey FRhK4 cells assessed as inhibition in viral adsorption using cells pre-incubated with compound for 24 hrs before viral infection for 1 hr by MTT assay. The following applies: read-out: Ratio CC50/IC50. The format is toxicity, cell-based. The essentials: as §2

Data set [7] in a line: Therapeutic index, ratio of CC50 of rhesus monkey FRhK cells to IC50 for antiviral activity against Hepatitis A virus infected in rhesus monkey FRhK4 cells assessed as inhibition in viral replication using cells pre-infected with virus before compound exposure for 72 hrs by MTT assay. The following applies: read-out: Ratio CC50/IC50. The format is toxicity, cell-based. The procedure, abridged: as §3

The nature of data set [8]: Inhibition of HAV 3C expressed in Escherichia coli BL21(DE3) pLysS using Dabcyl-GLRTQSND (edans) G as substrate preincubated for 3 mins before enzyme addition by fluorescence method. On the set-up: species or system Hepatovirus A.
Data set [9] is described as follows: Inhibition of HAV 3C expressed in Escherichia coli BL21(DE3) pLysS using Dabcyl-GLRTQSND (edans) G as substrate preincubated for 3 mins before enzyme addition by fluorescence method based Cheng and Prusoff equation analysis. On the set-up: species or system Hepatovirus A.
A short description of data set [10]: Inhibition of HRV 3C using chromogenic peptide substrate pre-incubated for 15 mins before substrate addition and measured after 1 to 2 hrs by colorimetric method. The essentials:
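HRV 3C protease was assayed with a commercial screening kit, with reagents equilibrated to room temperature. Enzyme was incubated with compound for 15 min at room temperature, with enzyme and solvent controls. Substrate was then added and absorbance at 405 nm read in kinetic mode for 1–2 h at 37 °C.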

Data set [11] is described as follows: Binding affinity to Hepatitis A virus Protease 3C. On the set-up: species or system Hepatovirus A.

SMILES strings stand for the structures. In brackets after ≈: the same amount, converted by molar mass.

For orientation: IC50 means the concentration needed to halve the response being measured. Broadly, the CC50 is the concentration at which the toxic effect on the cells reaches its halfway point. As a reminder, the Ki is the equilibrium dissociation constant of an inhibitor or competing ligand from its target. By pKd is commonly meant the Kd on a negative log10 scale, so that one unit is a factor of ten. `C/C(=N\NC(=O)COc1ccc2c(-c3ccccc3)cc(=O)oc2c1)c1ccc(Cl)cc1`: the IC50 with Hepatovirus A [1] was determined as 30.5 mg/L (≈ 68.2 µM); in the data set on Hepatovirus A [3], 44.4 mg/L (≈ 99.4 µM); in the data set with Hepatovirus A [4], 10.7 mg/L (≈ 23.9 µM); in data set [8], 5.94 µM; in data set [10], 4.13 µM. The CC50 at 48 h in data set [2] was 978 mg/L (≈ 2190 µM). Besides, the selectivity ratio in [5] was found to be 32. Further, in data set [6], the selectivity ratio at 1 h was determined as 22. Further, in [7], the selectivity ratio at 72 h was determined as 91. The compound also showed a Ki in data set [9] of 0.104 µM. Also, the pKd in [11] is 5.51.
As to `CCNC(=S)NNC(=O)COc1ccc2c(-c3ccccc3)cc(=O)oc2c1`, the IC50 came to 3.1 mg/L (≈ 7.8 µM) with Hepatovirus A [1]; 32.2 mg/L (≈ 81.1 µM) in the data set with Hepatovirus A [3]; 86 mg/L (≈ 216 µM) with Hepatovirus A [4]; 17.8 µM in data set [8]; 16.1 µM in [10]. Also, the CC50 at 48 h in data set [2] worked out at 258 mg/L (≈ 649 µM). The selectivity ratio in data set [5] was 83. For the same compound, the selectivity ratio at 1 h in data set [6] turned out to be 8. Moreover, in data set [7], the selectivity ratio at 72 h was 3. Besides, the affinity in data set [9], expressed as Ki, was 1.9 µM. This compound came in with a pKd in [11] of 6.78.
With `C/C(=N\NC(=O)COc1ccc2c(-c3ccccc3)cc(=O)oc2c1)c1ccc(Br)cc1`, the IC50 in the data set with Hepatovirus A [1] was 1880 mg/L (≈ 3830 µM); in the data set with Hepatovirus A [3] it was 8.5 mg/L (≈ 17.3 µM); in the data set on Hepatovirus A [4] it was 62.6 mg/L (≈ 127 µM); in data set [8], 7.19 µM; in [10] it was 6.3 µM. Further, the CC50 at 48 h in data set [2] came to 752 mg/L (≈ 1530 µM). The selectivity ratio in [5] stood at 0.4. Further, the selectivity ratio at 1 h in data set [6] stood at 88. Besides, in [7], the selectivity ratio at 72 h amounted to 12. The compound also displayed a Ki in [9] of 0.217 µM. Moreover, the pKd in [11] turned out to be 5.53.
For `O=c1cc(-c2ccccc2)c2ccc(O)cc2o1`, the 50% inhibitory concentration (IC50) in the data set on Hepatovirus A [1] was determined as 4.8 mg/L (≈ 20.1 µM); in the data set on Hepatovirus A [3], 1130 mg/L (≈ 4760 µM); with Hepatovirus A [4] it was 42.5 mg/L (≈ 178 µM). Also, the CC50 at 48 h in [2] was 340 mg/L (≈ 1430 µM). In addition, the selectivity ratio in [5] worked out at 70.8. For the same compound, the selectivity ratio at 1 h in data set [6] was found to be 0.3. In data set [7], the selectivity ratio at 72 h stood at 8.

The values are drawn from ChEMBL document CHEMBL4390665, “New 4-phenylcoumarin derivatives as potent 3C protease inhibitors: Design, synthesis, anti-HAV effect and molecular modeling” (Eur J Med Chem, 2019).
